Experimental data collected from several papers.
Each line is one published result; the experiments were not run side by side.
Target: Mitogen-activated protein kinase 13 (MAPK13, Homo sapiens, UniProt O15264)
Sequence (O15264 1-365, as in one of the studies): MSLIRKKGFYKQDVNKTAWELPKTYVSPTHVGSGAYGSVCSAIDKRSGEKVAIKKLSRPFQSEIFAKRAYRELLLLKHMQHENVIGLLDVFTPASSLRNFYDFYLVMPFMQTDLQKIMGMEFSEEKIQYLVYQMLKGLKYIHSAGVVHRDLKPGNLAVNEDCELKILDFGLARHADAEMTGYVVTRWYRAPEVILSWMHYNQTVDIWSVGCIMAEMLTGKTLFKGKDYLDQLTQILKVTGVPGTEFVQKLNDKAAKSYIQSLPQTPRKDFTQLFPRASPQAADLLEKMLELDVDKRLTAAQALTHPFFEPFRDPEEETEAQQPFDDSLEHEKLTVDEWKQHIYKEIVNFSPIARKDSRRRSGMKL

SMILES	observed	mode	technique	tested at	endpoint	value
CC(C)(C)c1cc(C=C(C#N)C#N)cc(Br)c1O	enzyme activity	inhibitor	–	0.5 µM	remaining activity	98.5%
Cc1nn(C)cc1-c1nc2c(N3CCN(Cc4ccc(Cl)cc4)CC3)c(Cl)cnc2[nH]1	binding	–	competition with immobilised ligand	1 µM	remaining binding	100%
Cn1cc(-c2cccc(N3CCc4c(sc5c4CC(C)(C)C5)C3=O)c2CO)cc(Nc2ccncn2)c1=O	enzyme activity	inhibitor	–	1 µM	inhibition	5%
N#CC1(c2ccccn2)CCN(Cc2cc(C(=O)O)c(=O)n3ccccc23)CC1	cell-free assay	–	competition with immobilised ligand	1 µM	remaining binding	100%
O=c1[nH]c2ccccc2n1C1CCN(Cc2ccc(-c3[nH]c4cc5ncnc5cc4nc3-c3ccccc3)cc2)CC1	cell-free assay	–	–	0.5 µM	remaining signal	102%
Cn1cc(-c2cc(F)cc(N3CCn4c(cc5c4CCCC5)C3=O)c2CO)cc(Nc2ccc(N3CCN(C4COC4)CC3)cn2)c1=O	enzyme activity	inhibitor	–	0.1 µM	inhibition	15%
Cn1cncc1[C@](O)(COc1ccc(C#N)cc1-c1ccc(OC(F)(F)F)cc1)c1ccc(C#N)cc1	cell-free assay	–	competition with immobilised ligand	1 µM	remaining binding	87%
COc1ncccc1-c1cnn2ccc(N3CCN(C(=O)OC(C)C)CC3)nc12	binding	–	competition with immobilised ligand	1 µM	remaining binding	100%
COc1cc(Nc2ncc(F)c(Nc3ccc4c(n3)NC(=O)C(C)(C)O4)n2)cc(OC)c1OC	binding	–	competition with immobilised ligand	10 µM	inhibition	100%
